Active and inactive are the calls of the source. The calls are words filed in the database; no cut-off is given here.

Experiment [1] is described as follows: Growth inhibition of human NCI-H1944 cells after 72 hrs by alamar blue method. In kind it is functional. To be noted: NCI-H1944, 72 h. Put shortly:
(§1)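 Cells kept in RPMI with 10% FBS and penicillin/streptomycin at 37°C, 5% CO2. Plated in 384-well format, dosed the next day, then incubated 72 hr before Alamar Blue read-out. GI50 is the concentration lowering viability by 50% versus solvent-vehicle control cells at the end of incubation.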

A further experiment relates to NCI-H157. Put plainly: Growth inhibition of human NCI-H157 cells after 72 hrs by alamar blue method. The format is functional. To be noted: NCI-H157, 72 h. An outline of the steps: as §1
The target of experiment [2] is T1, Inhibitor of NF-kappa-B kinase (IKK) (Homo sapiens, UniProt O14920+O15111+Q9Y6K9). Nature of the experiment: Inhibition of IKK in human A549 cells assessed as inhibition of TNF-alpha-induced IkappaB degradation at 0.5 to 25 uM preincubated for 4 hrs before TNFalpha challenge measured after 20 mins by Western blot analysis. The format is cell-based. An outline of the steps: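 A549 cells pretreated with compounds at indicated doses, then TNFα (10 ng/ml) added for a further 20 min. Cells lysed in NP-40 buffer (1.0% NP-40, 10 mM Hepes pH 7.4, 150 mM NaCl, phosphatase and protease inhibitors). Equal lysate volumes run on 12.5% SDS-PAGE, transferred to nitrocellulose, milk-blocked, and total IκB detected by Western blot.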
T1 sequence (O15111 whole entry, one chain of several): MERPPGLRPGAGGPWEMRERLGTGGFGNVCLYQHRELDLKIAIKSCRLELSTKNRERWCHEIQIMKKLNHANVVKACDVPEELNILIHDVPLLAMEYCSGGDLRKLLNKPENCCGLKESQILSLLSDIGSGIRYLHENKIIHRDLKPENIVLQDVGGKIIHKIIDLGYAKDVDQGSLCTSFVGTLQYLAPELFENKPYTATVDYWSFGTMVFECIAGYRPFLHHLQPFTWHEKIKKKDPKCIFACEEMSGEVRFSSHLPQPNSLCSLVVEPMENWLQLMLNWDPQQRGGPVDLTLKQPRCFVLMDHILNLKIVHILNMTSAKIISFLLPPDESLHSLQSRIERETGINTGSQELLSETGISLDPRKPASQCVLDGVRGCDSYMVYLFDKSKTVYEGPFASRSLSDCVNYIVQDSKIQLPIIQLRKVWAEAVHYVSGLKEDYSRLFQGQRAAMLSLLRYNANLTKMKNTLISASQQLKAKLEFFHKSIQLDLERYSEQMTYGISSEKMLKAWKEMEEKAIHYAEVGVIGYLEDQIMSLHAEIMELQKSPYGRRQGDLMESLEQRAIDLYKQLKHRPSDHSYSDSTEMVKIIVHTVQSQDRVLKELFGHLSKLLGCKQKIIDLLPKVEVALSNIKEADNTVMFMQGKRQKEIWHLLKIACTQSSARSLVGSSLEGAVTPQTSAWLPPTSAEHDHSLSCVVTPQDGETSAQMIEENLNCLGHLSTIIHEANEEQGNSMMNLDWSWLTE
T1 sequence (Q9Y6K9 whole entry, one chain of several): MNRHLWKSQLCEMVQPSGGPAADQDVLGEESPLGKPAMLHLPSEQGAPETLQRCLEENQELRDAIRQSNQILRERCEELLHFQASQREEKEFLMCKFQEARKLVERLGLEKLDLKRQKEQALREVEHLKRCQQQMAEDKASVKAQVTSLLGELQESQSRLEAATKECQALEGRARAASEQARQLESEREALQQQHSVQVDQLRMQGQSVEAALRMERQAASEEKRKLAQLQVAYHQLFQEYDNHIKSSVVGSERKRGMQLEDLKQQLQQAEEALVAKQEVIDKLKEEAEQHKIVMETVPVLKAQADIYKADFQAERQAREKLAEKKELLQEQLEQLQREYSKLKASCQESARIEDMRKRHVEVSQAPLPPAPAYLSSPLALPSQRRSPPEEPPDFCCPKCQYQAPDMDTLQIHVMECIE
A general note: Immunoblotting shows a protein as a band on a membrane.

Experiment [3] relates to A549. Nature of the experiment: Anticlonogenic activity against human A549 cells assessed as inhibition of colony formation of cells treated at 0.4 uM with test compound after cell plating and every 3 days thereafter and measured on day 9 after colonies formed by SRB assay. In kind it is functional. An outline of the steps:
(§2)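 A549 cells plated at 200 cells/well, incubated overnight, then exposed to compound or DMSO vehicle; medium and compound renewed every 3 days. On day 9, colonies fixed with 10% TCA for 30 min at 4°C, water-washed, SRB-stained and rinsed with 1% acetic acid. Plates scanned, colonies counted and normalized to DMSO control.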
(In SRB staining, fixed cells bind dye roughly in proportion to their protein.)

For experiment [4], the system named is A549. Put plainly: Growth inhibition of human A549 cells after 72 hrs by alamar blue method. In kind it is functional. To be noted: A549, 72 h. Put shortly:
as §1
For orientation: Alamar Blue is a resazurin reagent that responds to reducing activity.

The target in experiment [5] is T2, Inhibitor of nuclear factor kappa-B kinase subunit beta (Homo sapiens) (UniProt O14920).
T2 sequence (whole entry): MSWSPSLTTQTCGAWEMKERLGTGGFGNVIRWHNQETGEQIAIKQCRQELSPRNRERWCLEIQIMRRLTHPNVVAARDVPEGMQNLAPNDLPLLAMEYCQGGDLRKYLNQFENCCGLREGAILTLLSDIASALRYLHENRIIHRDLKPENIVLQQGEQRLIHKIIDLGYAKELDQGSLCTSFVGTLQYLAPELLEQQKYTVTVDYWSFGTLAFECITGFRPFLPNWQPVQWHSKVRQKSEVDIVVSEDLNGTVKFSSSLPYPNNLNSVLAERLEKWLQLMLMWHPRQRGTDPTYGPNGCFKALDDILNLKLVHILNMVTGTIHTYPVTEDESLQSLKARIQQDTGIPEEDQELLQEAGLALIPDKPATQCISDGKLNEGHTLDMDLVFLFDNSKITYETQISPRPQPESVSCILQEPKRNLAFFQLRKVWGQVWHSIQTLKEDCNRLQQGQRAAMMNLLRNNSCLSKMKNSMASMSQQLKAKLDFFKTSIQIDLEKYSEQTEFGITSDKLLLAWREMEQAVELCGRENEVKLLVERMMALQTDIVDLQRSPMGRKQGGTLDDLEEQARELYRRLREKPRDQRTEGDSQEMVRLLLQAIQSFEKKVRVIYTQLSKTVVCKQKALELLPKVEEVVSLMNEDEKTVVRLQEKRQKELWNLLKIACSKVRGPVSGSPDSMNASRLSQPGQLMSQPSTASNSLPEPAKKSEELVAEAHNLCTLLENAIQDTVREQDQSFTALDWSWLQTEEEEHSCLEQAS
Nature of the experiment: Inhibition of recombinant IKK-beta assessed as inhibition of incorporation of [gamma32P] to GST-IkappaBalpha after 30 mins by scintillation counting. Put shortly: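 Activated recombinant IKKβ (40 ng) preincubated with compounds 30 min at room temperature in MOPS buffer pH 7.0. Reaction started with Mg-ATP mix (100 μM ATP, 15 mM MgCl2), 5 μg GST-IκBα and 0.5 μCi [γ-32P]ATP in 25 μl, run 30 min at 30°C. Stopped by boiling in SDS buffer, resolved by 12.5% SDS-PAGE, autoradiographed. Excised bands quantified by scintillation counting.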

Experiment [6] in a line: (§3) Inhibition of TNF-alpha-induced NFkappaB nuclear translocation in human A549 cells preincubated for 30 mins before TNFalpha challenge and measured 30 post TNFalpha challenge by fluorescence method. The format is cell-based.
The test system of a further experiment is NCI-H460. Nature of the experiment: Growth inhibition of human H460 cells after 72 hrs by alamar blue method. The format is functional. The following applies: NCI-H460, 72 h. Put shortly: as §1
The target in experiment [7] is T1, Inhibitor of NF-kappa-B kinase (IKK). Nature of the experiment: Inhibition of IKK in human A549 cells assessed as inhibition of TNF-alpha-induced IkappaB phosphorylation preincubated for 30 mins before TNFalpha challenge. In kind it is cell-based. An outline of the steps:
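A549 cells pretreated 30 min with compounds before TNFα (10 ng/ml). Whole-cell NP-40 lysates prepared 7 min after TNFα, run on 12.5% SDS-PAGE and Western blotted with anti-pS32 IκB antibody. Membrane then stripped and reprobed for total IκB.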

In experiment [8] the test system is A549. Nature of the experiment: Growth inhibition of human A549 cells after 48 hrs by sulforhodamine B assay. The format is functional. The following applies: A549, 48 h.
For experiment [9], the system named is A549. Nature of the experiment: Anticlonogenic activity against human A549 cells assessed as inhibition of colony formation of cells treated at 4 uM with test compound after cell plating and every 3 days thereafter and measured on day 9 after colonies formed by SRB assay. The format is functional, cell-based. An outline of the steps:
as §2

Experiment [10] relates to A549. Nature of the experiment: Anticlonogenic activity against human A549 cells assessed as inhibition of colony formation of cells treated at 0.2 uM with test compound after cell plating and every 3 days thereafter and measured on day 9 after colonies formed by SRB assay. The format is functional. Put shortly:
as §2

The subject of experiment [11] is A549. The description is as §3. In kind it is cell-based.

As a reminder, the GI50 is the concentration that inhibits growth by half. High values mean lower sensitivity of the cells, low ones greater sensitivity of the cells. What is called inhibition is the change of the read-out against control, counted positive when it falls. The term IC50 denotes the point on the concentration scale where inhibition reaches its midpoint. Consider `COc1cc(/C=C/C(=O)C(=Cc2cccc(OC)c2OC)C(=O)/C=C/c2ccc(O)c(OC)c2)ccc1O`, for which the GI50 in experiment [1] was found to be 330 nM; in the experiment with NCI-H157, 530 nM; in the experiment with A549 [4], 930 nM; in the experiment with NCI-H460, 300 nM; with A549 [8], 420 nM. The inhibition entry in [2] is “Active”. For the same compound, the inhibition at 0.4 µM in the experiment with A549 [3] is 50%. Further, the inhibition entry in experiment [5] is “Dose-dependent effect”. In addition, the IC50 in experiment [6] was found to be 1700 nM; in experiment [7], 5000 nM.

Regarding `COc1cc(/C=C/C(=O)CC(=O)/C=C/c2ccc(O)c(OC)c2)ccc1O` [CURCUMIN], the GI50 was determined as 16200 nM in experiment [1]; 19200 nM with NCI-H157; 9440 nM in the experiment on A549 [4]; 12100 nM in the experiment on NCI-H460; 15200 nM in the experiment with A549 [8]. Further, the result in the experiment on A549 [9] was Active. In experiment [6], this compound displayed an IC50 of 9500 nM.

Take `COc1cc(C=C(C(=O)/C=C/c2ccc(OC)c(OC)c2)C(=O)/C=C/c2ccc(OC)c(OC)c2)ccc1O`: the inhibition at 0.2 µM in the experiment on A549 [10] was 50%. Besides, the GI50 in [1] was determined as 70 nM; in the experiment with NCI-H157, 160 nM; with A549 [4], 720 nM; in the experiment with NCI-H460 it was 130 nM; in the experiment with A549 [8] it was 530 nM. Further, in [2], the inhibition result is “Active”. In addition, the inhibition entry in experiment [5] is “Dose-dependent effect”. For the same compound, the IC50 was found to be 1000 nM in experiment [6] and 2800 nM in [7].

As to `COc1ccc(/C=C/C(=O)C(=Cc2ccc(F)cc2)C(=O)/C=C/c2ccc(OC)c(OC)c2)cc1OC`, the inhibition at 0.2 µM in the experiment on A549 [10] was determined as 50%. The GI50 in experiment [1] was 280 nM; in the experiment on NCI-H157, 280 nM; in the experiment on A549 [4] it was 700 nM; in the experiment on NCI-H460, 270 nM; in the experiment on A549 [8], 550 nM. In addition, the inhibition result in experiment [2] was “Active”. Also, the inhibition result (in experiment [5]; with A549 [11]) was “Dose-dependent effect” in each case. Besides, the IC50 in [6] is 1100 nM; in experiment [7], 2200 nM.

Source of the values: ChEMBL document CHEMBL1799938, “Synthesis and identification of new 4-arylidene curcumin analogues as potential anticancer agents targeting nuclear factor-κB signaling pathway” (J Med Chem, 2010).
